Reference: ChEMBL document CHEMBL1125298, “Hypocholesterolemic activity of synthetic and natural tocotrienols” (J Med Chem, 1992)
Values after ≈ are worked out from the molar mass of the structure shown. Values joined by “and” are separate entries in the source; they are usually repeats but may differ in a detail not shown here. Identical values can stand only once.

How the values were obtained:
Gallus gallus [1] = species: Gallus gallus; assay: Compound is evaluated for the effect on lipid metabolism in 6-week-old male chickens at a concentration of 20 ppm in the diet and measured for HDL cholesterol (dose 15 p.p.m.); assay type: functional
Gallus gallus [2] = species: Gallus gallus; assay: Compound is evaluated for the effect on lipid metabolism in 6-week-old male chickens at a concentration of 20 ppm in the diet and measured for HDL cholesterol (dose 30 p.p.m.); assay type: functional
Gallus gallus [3] = species: Gallus gallus; assay: Compound is evaluated for the effect on lipid metabolism in 6-week-old male chickens at a concentration of 20 ppm in the diet and measured for HDL cholesterol dose 45 p.p.m.); assay type: functional
Gallus gallus [4] = species: Gallus gallus; assay: picomoles of mevalonic acid synthesized per minute per mg of microsomal protein (dose 15 p.p.m.); assay type: functional, organism-based
Gallus gallus [5] = species: Gallus gallus; assay: picomoles of mevalonic acid synthesized per minute per mg of microsomal protein(dose 30 p.p.m.); assay type: functional, organism-based
Gallus gallus [6] = species: Gallus gallus; assay: picomoles of mevalonic acid synthesized per minute per mg of microsomal […] 45 p.p.m.); assay type: functional, organism-based
Gallus gallus [7] = species: Gallus gallus; assay: Compound is evaluated for the effect on lipid metabolism in 6-week-old male chickens at a concentration of 20 ppm in the diet and measured for LDL cholesterol (dose 15 p.p.m.); assay type: functional
Summary of the method: (§1)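 Male chicks were raised 2 weeks on a corn-soybean control diet, then fed 4 weeks on control diet or the same diet with compound added. All birds were fasted 36 h and refed 48 h before sacrifice. Serum cholesterol is given as mg/100 mL.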

Gallus gallus [8] = species: Gallus gallus; assay: Compound is evaluated for the effect on lipid metabolism in 6-week-old male chickens at a concentration of 20 ppm in the diet and measured for LDL cholesterol (dose 30 p.p.m.); assay type: functional; summary of the method: as §1
Gallus gallus [9] = species: Gallus gallus; assay: Compound is evaluated for the effect on lipid metabolism in 6-week-old male chickens at a concentration of 20 ppm in the diet and measured for LDL cholesterol dose 45 p.p.m.); assay type: functional; summary of the method: as §1
Gallus gallus [10] = species: Gallus gallus; assay: Compound is evaluated for the effect on lipid metabolism in 6-week-old male chickens at a concentration of 20 ppm in the diet and measured for total cholesterol (dose 15 p.p.m.); assay type: functional
Gallus gallus [11] = species: Gallus gallus; assay: Compound is evaluated for the effect on lipid metabolism in 6-week-old male chickens at a concentration of 20 ppm in the diet and measured for total cholesterol (dose 30 p.p.m.); assay type: functional
Gallus gallus [12] = species: Gallus gallus; assay: Compound is evaluated for the effect on lipid metabolism in 6-week-old male chickens at a concentration of 20 ppm in the diet and measured for total cholesterol (dose 45 p.p.m.); assay type: functional
HepG2 [13] = assay: Compound evaluated for Percent inhibition of cholesterol synthesis from HMG-CoA Reductase in HepG2 cell; assay type: functional, Homo sapiens
HepG2 [14] = assay: Compound evaluated for Percent inhibition of cholesterol synthesis from [14C]acetate in HepG2 cell; assay type: functional, Homo sapiens
HepG2 [15] = assay: Compound is evaluated for the inhibition of cholesterol synthesis in HepG2 cells for an incubation time of 2 (h); assay type: functional, cell-based; conditions: Homo sapiens
Summary of the method: (§2)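 HepG2 cells were grown in RPMI-1640 with 10% FBS. At about 70% confluence they were switched to 7% lipid-depleted serum for 16 h. Compound in DMSO (0.5% v/v final) was added for the stated time. A [2-14C]acetate pulse over the final 60 min measured incorporation into digitonin-precipitable sterols. IC50 came from linear regression of at least four concentrations, each in duplicate.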

HepG2 [16] = assay: Compound is evaluated for the inhibition of cholesterol synthesis in HepG2 cells for an incubation time of 4 (h); assay type: functional, cell-based; conditions: Homo sapiens; summary of the method: as §2
HepG2 [17] = assay: Compound is evaluated for the inhibition of cholesterol synthesis in HepG2 cells for an incubation time of 6 (h); assay type: functional, cell-based; conditions: Homo sapiens; summary of the method: as §2
HepG2 [18] = assay: Compound evaluated for percent inhibition of cholesterol synthesis from HMG-CoA Reductase in HepG2 cell; assay type: functional, Homo sapiens
HepG2 [19] = assay: Compound evaluated for percent inhibition of cholesterol synthesis from [14C]acetate in HepG2 cell; assay type: functional, Homo sapiens; parameters: concentration or dose not given beside the values
HepG2 [20] = assay: Compound is evaluated for relative potency versus gamma-tocotrienol at 2 (h) time point in HepG2 cells; assay type: functional, Homo sapiens
HepG2 [21] = assay: Compound is evaluated for relative potency versus gamma-tocotrienol at 4 (h) time point in HepG2 cells; assay type: functional, Homo sapiens
HepG2 [22] = assay: Compound is evaluated for relative potency versus gamma-tocotrienol at 6 (h) time point in HepG2 cells; assay type: functional, Homo sapiens
Rattus norvegicus [23] = species: Rattus norvegicus; assay: Compound is evaluated for the inhibition of cholesterol biosynthesis in rat hepatocytes at a concentration of 210 (micro g/mL); assay type: functional, Hepatocyte
Rattus norvegicus [24] = species: Rattus norvegicus; assay: Compound is evaluated for the inhibition of cholesterol biosynthesis in rat hepatocytes at a concentration of 41 (micro g/mL); assay type: functional, Hepatocyte
Gallus gallus [25] = species: Gallus gallus; assay: Compound is evaluated for the effect on lipid metabolism in 6-week-old male chickens at a concentration of 20 ppm in the diet and measured for HDL cholesterol; assay type: functional
Gallus gallus [26] = species: Gallus gallus; assay: picomoles of mevalonic acid synthesized per minute per mg of microsomal protein; assay type: functional, organism-based
Gallus gallus [27] = species: Gallus gallus; assay: Compound is evaluated for the effect on lipid metabolism in 6-week-old male chickens at a concentration of 20 ppm in the diet and measured for LDL cholesterol; assay type: functional; summary of the method: as §1
Gallus gallus [28] = species: Gallus gallus; assay: Compound is evaluated for the effect on lipid metabolism in 6-week-old male chickens at a concentration of 20 ppm in the diet and measured for total cholesterol; assay type: functional
Rattus norvegicus [29] = species: Rattus norvegicus; assay: Percent inhibition at 250 ug/mL of binary mixtures of compound and alpha-tocotrienol on cholesterol synthesis in rat hepatocytes; assay type: functional, Hepatocyte
Rattus norvegicus [30] = species: Rattus norvegicus; assay: Percent inhibition at 250 ug/mL of binary mixtures of compound and delta-tocotrienol on cholesterol synthesis in rat hepatocytes; assay type: functional, Hepatocyte
Rattus norvegicus [31] = species: Rattus norvegicus; assay: Percent inhibition at 250 ug/mL of binary mixtures of compound and gamma-tocotrienol on cholesterol synthesis in rat hepatocytes; assay type: functional, Hepatocyte
Rattus norvegicus [32] = species: Rattus norvegicus; assay: Percent inhibition of cholesterol biosynthesis in rat hepatocytes at a concentration of 210 (micro g/mL); assay type: functional, Hepatocyte
Rattus norvegicus [33] = species: Rattus norvegicus; assay: Compound is evaluated for the inhibition of cholesterol biosynthesis in isolated rat hepatocytes at the concentration 250 (ug/mL); assay type: functional, Hepatocyte
Rattus norvegicus [34] = species: Rattus norvegicus; assay: Compound is evaluated for the inhibition of cholesterol biosynthesis in isolated rat hepatocytes at the concentration 500 ug/mL; assay type: functional, Hepatocyte
Rattus norvegicus [35] = species: Rattus norvegicus; assay: Inhibitory concentration required to inhibit cholesterol synthesis in isolated rat Hepatocytes; no inhibition; assay type: functional; conditions: hepatocyte
Rattus norvegicus [36] = species: Rattus norvegicus; assay: Inhibitory concentration required to inhibit cholesterol synthesis in isolated rat Hepatocytes; assay type: functional, Hepatocyte
Rattus norvegicus [37] = species: Rattus norvegicus; assay: Compound is evaluated for the inhibition of cholesterol biosynthesis in isolated rat hepatocytes at the concentration 125 (ug/mL); assay type: functional, Hepatocyte
Rattus norvegicus [38] = species: Rattus norvegicus; assay: Compound is evaluated for the inhibition of cholesterol biosynthesis in isolated rat hepatocytes at the concentration 500 (ug/mL); assay type: functional, Hepatocyte
Gallus gallus [39] = species: Gallus gallus; assay: Compound is evaluated for the effect on lipid metabolism in 6-week-old male chickens at a concentration of 20 ppm in the diet and measured for HDL cholesterol (dose 45 p.p.m.); assay type: functional
Gallus gallus [40] = species: Gallus gallus; assay: picomoles of mevalonic acid synthesized per minute per mg of microsomal protein(dose 45 p.p.m.); assay type: functional, organism-based
Gallus gallus [41] = species: Gallus gallus; assay: Compound is evaluated for the effect on lipid metabolism in 6-week-old male chickens at a concentration of 20 ppm in the diet and measured for LDL cholesterol (dose 45 p.p.m.); assay type: functional; summary of the method: as §1
[42] = Rattus norvegicus, Hepatocyte, read-out: IC50

SMILES	HDL cholesterol (Gallus gallus [1]) [mg 100ml-1]	HDL cholesterol (Gallus gallus [2]) [mg 100ml-1]	HMGR activity (Gallus gallus [4])	HMGR activity (Gallus gallus [5])	LDL cholesterol (Gallus gallus [7]) [mg 100ml-1]	LDL cholesterol (Gallus gallus [8]) [mg 100ml-1]	Total cholesterol (Gallus gallus [10]) [mg 100ml-1]	Total cholesterol (Gallus gallus [11]) [mg 100ml-1]	Total cholesterol (Gallus gallus [12]) [mg 100ml-1]	Inhibition (HepG2 [13]) [%]	Inhibition (HepG2 [14]) [%]	HDL cholesterol (Gallus gallus [25]) [mg 100ml-1]	HMGR activity (Gallus gallus [26])	LDL cholesterol (Gallus gallus [27]) [mg 100ml-1]	Total cholesterol (Gallus gallus [28]) [mg 100ml-1]	Inhibition (Rattus norvegicus [33])	Inhibition (Rattus norvegicus [34])	IC50 (Rattus norvegicus [36]; [42]) [µg/mL]	IC50 (Rattus norvegicus [36]; hepatocyte) [µg/mL]	Inhibition (Rattus norvegicus [37]) [%]	further results
CC(C)=CCC/C(C)=C/CC/C(C)=C/CCC1(C)CCc2cc(O)c(C)c(C)c2O1 (racemic)	97	97	603	561	44	39	143	138	132	62	71										HDL cholesterol (Gallus gallus [3]): 96 mg 100ml-1; HMGR activity (Gallus gallus [6]): 551; LDL cholesterol (Gallus gallus [9]): 32 mg 100ml-1; IC50 (HepG2 [15]): 5.9 µM; IC50 (HepG2 [16]): 2.8 µM; IC50 (HepG2 [17]): 3 µM
CC(C)=CCC/C(C)=C/CC/C(C)=C/CCC1(C)CCc2c(C)c(O)c(C)c(C)c2O1 (racemic)																					Inhibition (HepG2 [18]): 19%; Inhibition (HepG2 [19]): 21%; IC50 (HepG2 [15]): 380 µM; IC50 (HepG2 [16]): 94 µM; Relative potency (HepG2 [20]): 0.016; Relative potency (HepG2 [21]): 0.03; Relative potency (HepG2 [22]): 0.027; Inhibition (Rattus norvegicus [23]): 17%; Inhibition (Rattus norvegicus [24]): 4%; IC50 (HepG2 [17]): 110 µM
Cc1c(C)c2c(c(C)c1O)CC[C@@](C)(CCC[C@H](C)CCC[C@H](C)CCCC(C)C)O2 [ALPHA-TOCOPHEROL]												113	1300	72	190	0%	2% and 0%				Inhibition (Rattus norvegicus [29]): 3%; Inhibition (Rattus norvegicus [30]): 49%; Inhibition (Rattus norvegicus [31]): 42%; Inhibition (Rattus norvegicus [32]): 0%; IC50 (Rattus norvegicus [35]): Not Active
CC(C)=CCC/C(C)=C/CC/C(C)=C/CC[C@]1(C)CCc2c(C)c(O)c(C)c(C)c2O1 [ALPHA-TOCOTRIENOL]										15	32	102	670	55	155	8% and 20%	12% and 33%	> 1000	1300 (≈ 3060 µM)	8	Inhibition (Rattus norvegicus [30]): 53%; Inhibition (Rattus norvegicus [31]): 49%
CC(C)=CCC/C(C)=C/CC/C(C)=C/CC[C@]1(C)CCc2cc(O)cc(C)c2O1 [DELTA-TOCOTRIENOL]										65	77	99	550	41	141	49% and 33%		260 (≈ 656 µM)	340 (≈ 857 µM)	26	Inhibition (Rattus norvegicus [38]): 62% and 63%
CC(C)=CCC/C(C)=C/CC/C(C)=C/CC[C@]1(C)CCc2cc(O)c(C)c(C)c2O1 [GAMMA-TOCOTRIENOL]	97	95	606	561	42	35	141	132	125	64	78	102	494	41	151	48% and 34%	61%	270 (≈ 658 µM)	360 (≈ 877 µM)	28	HDL cholesterol (Gallus gallus [39]): 94 mg 100ml-1; HMGR activity (Gallus gallus [40]): 546; LDL cholesterol (Gallus gallus [41]): 29 mg 100ml-1; Inhibition (Rattus norvegicus [29]): 64%; inhibition at 500 µg/mL (Rattus norvegicus [34]; Rattus norvegicus, Hepatocyte): 60%
